Screens deposited in PubChem by several laboratories.
CCR6 antagonist – CCR6 receptor antagonists, primary screen, cell-based, CHO-K1, luminescence, beta-arrestin, uHTS; C-C chemokine receptor type 6 (Homo sapiens), P51684; CHO-K1 CCR6 PathHunter beta-arrestin, CCL20-stimulated; inhibition, % at 20 µM; 340,000 compounds, 0.49% hits; AID 493098, 2011;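 active = compounds whose inhibition of the agonist-driven luminescence signal at 20 µM reaches about 50%, limit read from the data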;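 note: cells stimulated with CCL20 at 14 nM final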
APJ antagonist – antagonists of human apelin receptor APJ, primary screen, CHO-K1 cells, beta-arrestin complementation, luminescence. P35414. inhibition, % at 20 µM. 330,000 compounds, 0.32% hits;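 active = inhibition above about 40% at 20 µM, limit read from the data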;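 note: cells challenged with 10 nM apelin-13 agonist together with compound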
EBI2 antag – EBI2 receptor antagonists, beta-arrestin recruitment, primary screen, cell-based, luminescence, 7a,25-OHC stimulation, uHTS | G-protein coupled receptor 183 (Homo sapiens), P32249 | 7a,25-OHC stimulated | inhibition, % at 5 µM | 360,000 compounds, 0.81% hits; in the data active = inhibition above about 38%;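 note: enzyme fragment complementation signal reports receptor beta-arrestin coupling in cells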
Target sequence (P32249 whole entry, looked up, the tested form may be a part): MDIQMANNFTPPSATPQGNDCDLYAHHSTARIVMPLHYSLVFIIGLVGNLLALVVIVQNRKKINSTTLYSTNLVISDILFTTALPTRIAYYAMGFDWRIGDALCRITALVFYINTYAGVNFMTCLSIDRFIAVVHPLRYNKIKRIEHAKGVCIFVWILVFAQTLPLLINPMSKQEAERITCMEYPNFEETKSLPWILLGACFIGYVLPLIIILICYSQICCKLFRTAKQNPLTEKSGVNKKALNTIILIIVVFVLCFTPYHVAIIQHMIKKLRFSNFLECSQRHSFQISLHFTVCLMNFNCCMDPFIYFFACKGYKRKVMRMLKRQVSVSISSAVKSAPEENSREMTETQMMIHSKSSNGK
CXCR6 inh – CXCR6 receptor inhibitors, primary screen, cell-based, beta-arrestin, luminescence, CHO-K1 PathHunter, 1536-well; inhibition, % at 20 µM; C-X-C chemokine receptor type 6 (Homo sapiens), O00574; 360,000 compounds, 0.36% hits; in the data active = inhibition above about 34%, passing the limit was not always enough;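 note: antagonist mode with CXCL16 agonist at 10 nM final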
Target sequence (O00574 whole entry, looked up): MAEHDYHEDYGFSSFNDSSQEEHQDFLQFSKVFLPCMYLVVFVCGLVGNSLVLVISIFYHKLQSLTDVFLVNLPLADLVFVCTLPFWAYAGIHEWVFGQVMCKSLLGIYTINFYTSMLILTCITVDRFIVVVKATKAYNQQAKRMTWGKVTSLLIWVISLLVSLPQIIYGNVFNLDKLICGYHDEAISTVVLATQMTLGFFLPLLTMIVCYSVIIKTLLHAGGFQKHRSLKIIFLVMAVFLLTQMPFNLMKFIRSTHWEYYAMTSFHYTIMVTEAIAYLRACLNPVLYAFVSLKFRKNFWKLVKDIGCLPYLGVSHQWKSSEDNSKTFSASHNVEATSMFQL
APJ agonist – agonists of human apelin receptor APJ, primary screen, CHO-K1 cells, PathHunter beta-arrestin, luminescence; activation, % at 20 µM; AID 2520, 2010; 330,000 compounds, 0.11% hits; 0% DMSO wells, 100% apelin; P35414;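 active = activation more than six SD over the plate average, tested at 20 µM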
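Assay system – PathHunter CHO-K1 APJ (AGTRL-1) beta-arrestin reporter cells · Compound – one dose, 20 µM compound, 1% DMSO · Timing – compound 90 min 25 °C, reagent 1 h · Measured by – luminescence from split beta-galactosidase complementation, Galacton Star/Emerald II substrate · Measure – beta-arrestin recruitment to APJ as agonist activity, luminescent signal · Benchmarks – DMSO vs Apelin-13 10 nM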
GAA850 FXN act – FXN promoter activators, primary screen, cell-based, luciferase luminescence, HEK293 lucGAA850. HEK293 lucGAA850 FXN promoter luciferase reporter, 24 h; percent of 10 µM SAHA response. activation, % at 6 µM. 360,000 compounds, 0.56% hits;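 active = activation above the average of all compounds screened plus 3 SD, cutoff fixed separately per campaign, cut at about 7.5% in these data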
CXCR6 antag conf – CXCR6 receptor antagonists, confirmation, cell-based, single concentration, beta-arrestin, luminescence. shares compounds with CXCR6 inh. CHO-K1 CXCR6 PathHunter beta-arrestin. inhibition, % at 20 µM. 700 compounds, 65% hits;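 active = mean inhibition over four retests above 40%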;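 note: receptor stimulated with 10 nM CXCL16 agonist; beta-galactosidase fragment complementation upon beta-arrestin recruitment to receptor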
Of the large screens only hits and unclear results are named; the others gave an inactive call (follow-up assays come after a bar, where shown). This is a sample that favours compounds with a hit; in the whole collection about 2% have one here.

CCCc1cc(=O)oc2cc(OC(=O)CN3C(=O)NC4(CCCC4)C3=O)ccc12	CCR6 antagonist 66.7, CXCR6 inh 46.4 | CXCR6 antag conf inactive
CCC(C)NC(=O)c1c(N)n(/N=C/c2ccccn2)c2nc3ccccc3nc12 (centres undefined)	none
Cc1noc(C)c1S(=O)(=O)NCc1ccc(CN(C)C)cc1	none
CCCOc1ccc(CN(CCC#N)C(=S)NC(=O)c2ccccc2)cc1	CXCR6 inh 43.6 (no result: CCR6 antagonist) | CXCR6 antag conf 59.4
N/C(=N\OC(=O)c1ccccc1)c1ccncc1	none
O=C(CCC(=O)N1CCSc2ccccc21)NCCc1ccccc1	none
C/C(=N\NC(=O)C1COc2ccccc2O1)c1ccccn1 (centres undefined)	CCR6 antagonist 77.8, APJ antagonist 58.5, CXCR6 inh 75.1 | CXCR6 antag conf 68.3
O=C(O)c1cccc(CN2C(=O)S/C(=C/c3ccccc3[N+](=O)[O-])C2=O)c1	none
CCCOc1ccc(C(=O)NNC(=S)NC(=O)c2cc(-c3ccc(Cl)cc3)nc3ccccc23)cc1	CXCR6 inh 44.6 | CXCR6 antag conf inactive
Cc1ccc(OCC(=O)NNC(=S)NC(=O)C2CC2)c(C)c1	CXCR6 inh 45.0 (no result: CCR6 antagonist) | CXCR6 antag conf 41.3
NC(=S)NN=C1c2cc(Cl)ccc2-c2c1cc(Cl)cc2[N+](=O)[O-]	CCR6 antagonist 76.5, CXCR6 inh 42.6 (no result: APJ antagonist, APJ agonist) | CXCR6 antag conf 59.1
CCOc1cc(/C=C2\N=C(SCC)SC2=O)cc([N+](=O)[O-])c1OC(C)=O	CCR6 antagonist 55.0, CXCR6 inh 45.1 | CXCR6 antag conf 58.9
CN(C)c1ccc(N=Nc2ccccc2C(=O)OCC(=O)NC2CCCC2)cc1	none
COc1ccc(Br)c(C=O)c1OS(=O)(=O)c1ccc(C)cc1	none (no result: CCR6 antagonist, APJ antagonist, APJ agonist)
O=C1C=C(c2cc3ccccc3s2)C[C@@H](c2ccc(Cl)cc2)C1	none
Cc1ccc(S(=O)(=O)Cc2cc(F)c([N+](=O)[O-])cc2[N+](=O)[O-])cc1	none
CCOC(=O)[C@@H]1[C@H]2COc3ccc(Br)cc3[C@H]2N2C(=O)N(c3ccc(C)cc3)C(=O)[C@]12C	none
CCNC(=O)C1(C)CCCN(Cc2noc(-c3c(C)noc3C)n2)C1 (centres undefined)	none (no result: CCR6 antagonist, APJ antagonist, APJ agonist)
COc1ccc(-n2nnnc2S(=O)(=O)CC(=O)N2CCCCC2)cc1	EBI2 antag 42.9, CXCR6 inh 48.2 | CXCR6 antag conf 49.3
CN(C)CCCN(C(=O)CCS(=O)(=O)c1ccccc1)c1nc2cc3c(cc2s1)OCO3	CCR6 antagonist 50.2, EBI2 antag 41.7, CXCR6 inh 39.9 | CXCR6 antag conf 57.2
N=C1SCC(=O)N1c1ncc(Cc2ccc(F)cc2)s1	CXCR6 inh 50.8 (no result: CCR6 antagonist) | CXCR6 antag conf 67.8
O=C(NC1CCCCC1)C(CCc1ccccc1)N1CCc2ccccc2C1 (centres undefined)	none (no result: CCR6 antagonist, APJ antagonist, APJ agonist, GAA850 FXN act)
CC1=C(C)CC2C(C1)C(=O)c1ccc(Br)cc1S2(=O)=O (centres undefined)	CCR6 antagonist 84.3, CXCR6 inh 71.5 | CXCR6 antag conf 41.4
COc1cc(/C=C/C(=O)c2ccc(C)c([N+](=O)[O-])c2)cc(OC)c1O	CCR6 antagonist 68.5, CXCR6 inh 42.7 | CXCR6 antag conf 54.9
O=S(=O)(NNc1ncc(C(F)(F)F)cc1Cl)c1ccc(F)cc1F	none
COc1cccc2cc(C(=O)Nc3ccc(F)cc3)c(=Nc3ccc(C(=O)O)cc3)oc12	CCR6 antagonist 80.5, CXCR6 inh 48.9 | CXCR6 antag conf inactive
CCOC(=O)c1cc2c(nc1N)CCCC2	none
COc1ccc(C(=O)N(C)CC2CCN(CCc3cccc(C(F)(F)F)c3)CC2)cc1C	none
Cc1ccc(NC(=S)NNC(=O)Nc2ccccc2)cc1	APJ antagonist 43.5, CXCR6 inh 53.2 (no result: CCR6 antagonist) | CXCR6 antag conf inactive
CCOc1cc(/C=C2\N=C(SC)SC2=O)cc([N+](=O)[O-])c1OC(C)=O	CXCR6 inh 41.8 | CXCR6 antag conf 40.3
COc1cc(/C=C2\SC(=O)N(c3ccc(Cl)cc3)C2=O)cc([N+](=O)[O-])c1O	CCR6 antagonist 77.4, CXCR6 inh 46.4 (no result: APJ antagonist, APJ agonist) | CXCR6 antag conf 56.4
COc1cc(C(=O)OCC(=O)Nc2ccc(N3CCOCC3)cc2)ccc1OCC(C)C	none
O=C(c1nn2c(C(F)(F)F)cc(-c3ccccc3)nc2c1Cl)N1CCN2CCCC2C1 (centres undefined)	none
O=C(Nc1ccccc1)c1nnsc1S(=O)c1ccc(Cl)cc1 (centres undefined)	CCR6 antagonist 101.1, CXCR6 inh 89.2 | CXCR6 antag conf 96.7
Cc1ccc(S(=O)(=O)N2CCN(c3nc(-c4cccs4)nc4ccccc34)CC2)cc1	none (no result: CCR6 antagonist, APJ antagonist, APJ agonist)
S=C(NN=C(c1ccccc1)c1ccccn1)N(Cc1ccccn1)Cc1ccccn1	none (no result: APJ antagonist, APJ agonist)
CCCc1cc(=O)oc2cc(OC(C)C(=O)NCCCn3ccnc3)ccc12 (centres undefined)	none
Cc1noc(C)c1NC(=O)Nc1cccc2c1O[C@H](CN(C)S(=O)(=O)c1cn(C)cn1)[C@@H](C)CN([C@H](C)CO)C2=O	CXCR6 inh 45.0 | CXCR6 antag conf inactive
CC1=C(C(=O)OCc2ccccc2)C(c2ccccc2)NC(=O)N1 (centres undefined)	none
COc1nc(OCCNC(C)=O)nc(N(C)C)n1	CXCR6 inh 56.2 | CXCR6 antag conf inactive
COc1ccc(CC(=O)OC(C)C(=O)NC2CCCCC2C)cc1 (centres undefined)	none
Cc1ccc(NC(=O)c2ccc(Cl)c(N3C(=O)C=CC3=O)c2)cc1	CXCR6 inh 94.4 (no result: CCR6 antagonist) | CXCR6 antag conf inactive
CCN(CC)c1ccc(C(=O)NNC(=O)CNC(=O)c2cccs2)cc1	none
COC(=O)c1ccc(CCc2cc(O)c(Br)cc2O)cc1	CXCR6 inh 54.9 (no result: CCR6 antagonist, APJ antagonist, APJ agonist) | CXCR6 antag conf 48.6
COc1cccc(OC)c1C(=O)Nc1ccc2nc(C)c(C)nc2c1	CXCR6 inh 65.2 | CXCR6 antag conf inactive
CCCn1nnc(NC(=O)c2cc3ccccc3o2)n1	none
Cc1cc(C(=O)OCC(=O)c2ccc(Cl)c([N+](=O)[O-])c2)c2cccc(C)c2n1	none
N#Cc1ccc(C(=O)N2CCCC(c3cc(C(=O)NCc4cccnc4)no3)C2)cc1 (centres undefined)	none (no result: CCR6 antagonist, APJ antagonist, APJ agonist)
